RAD54 inh: inhibitors of human RAD54 branch migration. AID 602329. Q92698. 360,000 tested, 0.14% active. inhibition, % at 10.4 µM. RAD54 Holliday junction branch migration, FAM/BHQ fluorescence;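 active = mean normalized replicate activity at least 40 and at least half of replicates scoring 40 or more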;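 note: 0% = median of neutral control wells and 100% = median of positive control wells; inhibitors cause a drop in the FAM fluorescence signal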
E-sel inducer: induces E-selectin expression in human endothelial cells; HUVEC E-selectin immunofluorescence imaging; normalized: neutral wells 0, TNF-alpha wells 100; AID 686992; 260,000 tested, 0.37% active; P16581; activation, % at 7.58 µM;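 active = mean E-selectin-positive cell signal at least 10% of the positive control, reached in at least 60% of replicates, without over 20% cell loss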
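material = human umbilical vein endothelial cells (HUVEC), E-selectin induction | quantity = 3,000 cells/well | medium = EGM-2 growth medium on 0.1% gelatin-coated wells | technique = immunofluorescence imaging | read-out basis = % PE-positive cells | control set = TNF-alpha positive control, DMSO neutral control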
RAD52 inh: RAD52 (human) annealing inhibition. recombinant RAD52 DNA annealing, FRET fluorescence. AID 651710. inhibition, % at 18.7 µM. 360,000 tested, 0.46% active. P43351;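 active = every replicate showing at least 50% inhibition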
rRNA inh HTS: inhibitors of bacterial rRNA selective over humanized ribosomes; E. coli WT GFP vs humanized-ribosome RFP mutants, fluorescence, 24 h; stronger effect = lower value; DMSO median 0, no signal -100; GFP signal change (wild-type ribosome), % (no concentration beside the values); 350,000 tested, 1.6% active; AID 720706;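 active = significant combined selectivity score with lowered wild-type GFP, culture density cut under 30%, mutant RFP and density less affected; inactive = any of these conditions unmet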
MLL AF4-AF9 inh: MLL-AF4/AF9 protein interaction inhibition | P42568 | AlphaScreen, biotin-AF4 peptide binding to FLAG-AF9 | inhibition, % at 10 µM | 350,000 tested, 0.47% active;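 active = every replicate reaching a set inhibition limit, whatever the replicate mean, cut at about 25% in these data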;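 note: 0% = plate neutral control median and 100% = total signal loss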
Target sequence (P42568 whole entry, looked up): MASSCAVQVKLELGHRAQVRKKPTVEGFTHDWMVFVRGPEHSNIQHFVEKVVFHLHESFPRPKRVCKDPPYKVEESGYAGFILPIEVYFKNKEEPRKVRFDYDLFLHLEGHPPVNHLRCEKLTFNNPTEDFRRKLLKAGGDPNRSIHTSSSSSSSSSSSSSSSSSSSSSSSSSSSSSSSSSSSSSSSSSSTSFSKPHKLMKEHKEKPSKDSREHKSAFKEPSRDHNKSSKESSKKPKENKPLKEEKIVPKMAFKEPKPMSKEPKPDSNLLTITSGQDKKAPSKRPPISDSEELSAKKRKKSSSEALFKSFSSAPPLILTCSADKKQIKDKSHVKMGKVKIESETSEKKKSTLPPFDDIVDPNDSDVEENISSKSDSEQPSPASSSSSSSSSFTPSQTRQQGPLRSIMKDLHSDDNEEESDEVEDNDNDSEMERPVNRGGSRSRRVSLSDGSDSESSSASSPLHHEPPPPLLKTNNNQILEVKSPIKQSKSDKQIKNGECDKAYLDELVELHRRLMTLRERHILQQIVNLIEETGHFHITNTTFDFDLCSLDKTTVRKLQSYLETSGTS
GSIS activator: primary screen for activators of insulin secretion dependent on glucose, INS-1E cells, GLuc reporter luminescence. AID 743287. activation, % at 16.6 µM. 370,000 tested, 0.61% active. INS-1E GLuc reporter insulin secretion, 2-3 h;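 active = lowest replicate activation of at least 40%, so every replicate reaches that level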;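 note: 0% = median of neutral control wells and 100% = median of IBMX positive control wells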
Starred values were filed as active, the others as inactive; / = not tested or not shown. The list is not random: actives were taken first. Their share in the collection is about 2.6%.

SMILES | RAD54 inh | E-sel inducer | RAD52 inh | rRNA inh HTS | MLL AF4-AF9 inh | GSIS activator
Cc1cccc(Nc2nnc(SCC(=O)NC(=O)Nc3ccc4c(c3)OCCO4)s2)c1 | 2.7 | -1.2 | -8.4 | 15.8 | 10.9 | 0.7
C=C[C@@]1(C)CC(=O)[C@]2(O)[C@@]3(C)[C@@H](O)CCC(C)(C)[C@@H]3[C@H](O)[C@H](OC(C)=O)[C@@]2(C)O1 | 0.4 | 0.0 | 3.5 | 7.7 | -4.2 | 98.8*
O=C(CSc1nc2ccccc2[nH]1)c1ccc2c(c1)OCO2 | -10.0 | / | / | / | / | /
COc1ccc(S(=O)(=O)N(C)C[C@H]2OCCCC[C@H](C)Oc3ccc(NS(=O)(=O)c4ccccc4)cc3C(=O)N([C@@H](C)CO)C[C@H]2C)cc1 | -1.8 | / | 6.5 | -2.0 | -0.1 | -11.2
COCC(=O)N1C[C@H](C)[C@@H](OC)CN(C)C(=O)c2ccc(NC(=O)Nc3ccccc3)cc2OC[C@H]1C | 0.9 | -0.1 | -0.7 | 0.6 | 3.2 | -10.1
COc1ccc(C(=O)c2cn[nH]c2-c2cc(C)ccc2O)cc1 | 2.7 | 0.5 | -5.5 | -16.1* | -0.5 | 3.5
CC(C)(C)c1ccc(-c2cc(-c3ccccc3O)[nH]n2)cc1 | 2.6 | / | 1.4 | -12.3 | 1.0 | 68.4*
O=C(NNC(=O)c1cc2cc(OC(F)(F)F)ccc2[nH]1)c1cccc(C(F)(F)F)c1 | / | 0.0 | -1.6 | -21.1* | 1.6 | -28.9
COc1ccccc1-c1ccc2n(c1=O)C[C@H]1[C@H](CO)[C@@H](C(=O)Nc3nccs3)N(CC3CC3)[C@@H]21 | -5.6 | 0.3 | 5.8 | 0.6 | 3.1 | 1.3
CCN1CCN(Cc2ccc(NC(=O)c3cc(NC(=O)C(=O)c4c[nH]c5ccccc45)cc(OC)c3)cc2C(F)(F)F)CC1 | -7.5 | 6.1 | -11.3 | -24.5 | 13.7 | 2.8
C/C=C/c1ccc([C@H]2[C@H](CO)N3C(=O)CN(Cc4ccc(C)cc4)C[C@@H]23)cc1 | / | 0.6 | 0.0 | 2.4 | 6.4 | 1.4
OCCN(CCO)c1ncnc2c1sc1nc(N3CCOCC3)c3c(c12)CCCC3 | 32.4 | / | / | / | / | /
CC(C)(C)CC(C)(C)N=C1Nc2cc(Cl)c(Cl)cc2NC12C[C@H]1CCC(=O)N3CC[C@@H](C2)[C@@H]13 (stereo partly specified) | 11.8 | -0.1 | -6.4 | 7.5 | 7.9 | /
Cc1nc2nc(-c3ccccc3)cn2nc1C | -2.2 | / | -2.3 | -25.9* | 2.5 | -3.0
O=C(NC(=S)Nc1ccccn1)c1cncc(Br)c1 | / | 26.0* | -11.4 | 4.3 | -2.5 | 17.6
COCC#Cc1ccc([C@H]2[C@H]3CN(C(=O)CN(C)C)CCCCN3[C@H]2CO)cc1 | -1.2 | 0.1 | -19.5 | 6.9 | -0.4 | 18.4
Cc1cccc(OCC(=O)Nc2nonc2NC(=O)COc2cccc(C)c2)c1 | 8.6 | / | / | / | / | /
CO[C@H]1CN(C)C(=O)c2ccc(NC(C)=O)cc2OC[C@H](C)N(Cc2ccccc2F)C[C@@H]1C | / | 0.1 | 9.3 | -4.3 | 3.5 | 6.1
O=C(Nc1ccccc1)N1C[C@@H]2N[C@H](C1)[C@@H]2c1ccc(/C=C/c2ccccc2)cc1 | / | 0.0 | 72.2* | -24.6* | 28.8* | 12.5
C[C@@H]1CN([C@H](C)CO)C(=O)Cc2cc(NC(=O)Nc3ccc(F)cc3)ccc2O[C@@H]1CN(C)Cc1ccncc1 | -5.5 | 44.0* | 12.0 | -10.4 | 0.7 | -19.0
COc1ccc(NC(=O)Nc2ccc3c(c2)C(=O)N([C@@H](C)CO)C[C@@H](C)[C@@H](CN(C)Cc2ccc(C(=O)Nc4ccccc4N)cc2)O3)cc1 | 9.9 | 1.5 | 4.3 | -4.8 | 2.1 | -7.2
COc1ccc(-c2nnc3n2CCCCC3)cc1OC | 3.2 | 35.5* | -9.6 | -1.1 | 1.3 | -0.6
Cc1ccc(NC(=O)CSc2nnc(-c3cccnc3)s2)cc1 | -28.7 | -2.2 | / | / | / | 42.3*
CN1C(=O)c2cc(NC(=O)Nc3ccc(Cl)cc3)ccc2OC[C@H]2O[C@@H](CC(=O)NCCN3CCCCC3)CC[C@@H]21 | 11.2 | 0.1 | 38.9 | -0.8 | 6.6 | 4.2
Cc1ccccc1Cc1c(C)nc2nc(SCC(=O)NCc3ccco3)nn2c1C | 13.8 | / | / | / | / | /
SMILES | RAD54 inh | E-sel inducer | RAD52 inh | rRNA inh HTS | MLL AF4-AF9 inh | GSIS activator
COc1cc(/C=C/C(=O)OCN2C(=O)c3ccccc3C2=O)ccc1OC(F)F | 5.2 | 0.5 | -10.7 | 1.8 | 2.3 | 3.9
CCCCNC(=O)c1cc2c(=O)n3cccc(C)c3nc2n(Cc2ccccc2)c1=N | 29.8 | / | 18.9 | 12.1 | -20.8 | -10.6
Cc1ccccc1Cc1c(C)nc2c(C(=O)NCc3ccco3)cnn2c1C | 3.4 | / | -22.6 | -39.7 | -4.0 | 45.6*
O=C(c1cc(O)c(O)c([N+](=O)[O-])c1)c1ccccc1F | 3.7 | 0.0 | -11.4 | -43.0 | 25.7* | /
COc1ccccc1N1CCN(/N=C/C=C/c2ccccc2[N+](=O)[O-])CC1 | -2.3 | 14.8 | -3.9 | -16.8* | 48.3* | -2.1
CC(NC(=O)COC(=O)C1CCN(c2ccc(C(F)(F)F)cn2)CC1)c1ccc(F)cc1 (stereo unspecified) | -11.1 | / | -3.4 | -5.0 | 0.1 | -1.1
CCCc1cc(N2CCCC(C(=O)NCc3ccc4c(c3)OCO4)C2)n2ncnc2n1 (stereo unspecified) | -9.1 | / | -20.8 | -9.9 | -7.4 | 54.4*
CCNc1nc(NCC)nc(OCC(=O)O)n1 | / | 4.8 | -7.8 | 5.8 | -7.4 | 17.1
COc1cccc(C(=O)NN2CC(O)=C(c3nc4ccccc4s3)C2=N)c1 | / | / | -30.2 | 8.0 | -0.8 | 5.0
COc1ccc(Nc2n[nH]c(N)c2C(N)=O)cc1 | / | 28.1* | -3.8 | 7.4 | 29.0* | 9.5
Cc1cccc(OC(C)C(=O)N/N=C\c2ccncc2)c1 (stereo unspecified) | 6.4 | 372.3* | 10.3 | 0.0 | -0.7 | -5.4
O=C(Nc1ccc(N2CCN(C(=O)c3ccccc3)CC2)cc1)c1ccc(Br)o1 | 5.6 | / | / | / | / | /
O=C(COC(=O)C12CC3CC(CC(O)(C3)C1)C2)NCCc1ccc(Cl)cc1 | / | 0.4 | 4.1 | -20.0* | 0.1 | -34.8
O=C(O)CSc1nnc(NC(=O)CN2CCOCC2)s1 | -2.6 | -0.4 | -7.6 | -23.5 | -2.6 | 95.9*
CCS(=O)(=O)Nc1ccc2c(c1)C(=O)N(C)C[C@@H](OC)[C@@H](C)CN(C(=O)COC)[C@@H](C)CO2 | 5.1 | 0.2 | -1.1 | 1.9 | 0.8 | 5.2
O=C(O)c1cccc(N/N=C/c2sc(N3CCOCC3)nc2-c2ccccc2)c1 | 1.9 | / | / | / | / | 41.5*
CC1CCc2nc3ccc(S(=O)(=O)N4CCC(C(=O)NC5CCCC5)CC4)cc3c(C(=O)O)c2C1 (stereo unspecified) | -26.2 | 93.4* | -35.8 | 18.1 | 1.2 | /
Cc1ccsc1/C=C1\CCC(C2CCCC2)C1=O (stereo unspecified) | / | / | -7.7 | -22.7* | 6.1 | -15.5
O=C(O)C1Cc2c([nH]c3ccccc23)C(c2ccc3c(c2)OCO3)N1 (stereo unspecified) | -11.7 | / | -15.6 | 0.0 | 2.9 | 45.7*
CCOC(=O)c1csc(NC(C)=O)n1 | / | 1.9 | -2.4 | 9.6 | -3.1 | -12.1
